Bioassay records: PubChem BioAssay, Johns Hopkins Ion Channel Center
The list is not random: actives were taken first. Their share in the collection is about 4.1%.
MrgX1 allo act = positive allosteric modulators of MrgX1, primary screen, HEK293 cells, Fluo-4 calcium flux. Mas-related G-protein coupled receptor member X1 (Homo sapiens), Q96LB2. FDSS; active compounds read high. B-score at 10 µM. 310,000 tested, 0.63% active. AID 588675, 2011;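 active = plate-corrected calcium response at least 3 library SD above typical, normal starting fluorescence, not activating the receptor alone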;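 also: compound read alongside a low EC10 to EC30 dose of BAM8-22 agonist; peak minus trough fluorescence over baseline measured at the second addition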
RGS4 act = RGS4 potentiators or activators, primary screen, cell-based, HEK293 M3R inducible RGS4, calcium flux; AID 463111, 2010; carbachol calcium flux Fluo4; active compounds read low; B-score at 10 µM; 310,000 tested, 0.92% active;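 active = B-score of the integrated calcium signal more than 4 SD below the library mean, with starting fluorescence not abnormally high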;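 also: negative B-score means reduced calcium response which marks RGS4 activation or potentiation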
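Also added: carbachol at ECmax as muscarinic agonist stimulus; Assay system: HEK293 cells with stable M3R and inducible RGS4; Timing: overnight RGS4 induction, 30 min dye load 37 °C, 20 min compound RT; Measured by: Fluo4-AM (2 µM) calcium-flux fluorescence, kinetic read.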
MrgX1 ag = agonists of human MrgX1 receptor, primary screen, HEK293 cells, Fluo-4 calcium flux; Mas-related G-protein coupled receptor member X1 (Homo sapiens), Q96LB2; Fluo-4 calcium fluorescence, agonist mode; active compounds read high; B-score at 10 µM; 310,000 tested, 0.44% active; AID 588627, 2011;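 active = calcium response B-score plate-corrected fluorescence ratio at least 3 library SD, with starting fluorescence B-score inside 5 SD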
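Material – MrgX1-expressing HEK293 cells · Input – 15,000 cells seeded per well · Dosing – compound as first of three additions · Times – overnight seeding, then 1 h dark dye loading · Measured by – kinetic Fluo-4 NW fluorescence of intracellular calcium · Read-out – B-scored fluorescence response ratio · Benchmarks – positive and negative control wells on each plate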
Kir21 block = inhibitors of mouse Kir2.1 inward-rectifier potassium channel. Inward rectifier potassium channel 2 (Mus musculus), P35561. HEK293-Kir2.1, FluxOR thallium flux fluorescence; active compounds read low. B-score at 10 µM. 310,000 tested, 0.85% active. AID 1672, 2009;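 active = fluorescence ratio B-score at or below minus 3 SD of library scores, with starting-brightness B-score within 2 SD, cut at about -4.2 in these data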;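 also: channel flux triggered by added potassium and thallium sulfate stimulus; B-score of peak minus minimum fluorescence over baseline after thallium stimulus; more negative B-score means stronger Kir2.1 block with less thallium influx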
Target sequence (P35561 whole entry, looked up): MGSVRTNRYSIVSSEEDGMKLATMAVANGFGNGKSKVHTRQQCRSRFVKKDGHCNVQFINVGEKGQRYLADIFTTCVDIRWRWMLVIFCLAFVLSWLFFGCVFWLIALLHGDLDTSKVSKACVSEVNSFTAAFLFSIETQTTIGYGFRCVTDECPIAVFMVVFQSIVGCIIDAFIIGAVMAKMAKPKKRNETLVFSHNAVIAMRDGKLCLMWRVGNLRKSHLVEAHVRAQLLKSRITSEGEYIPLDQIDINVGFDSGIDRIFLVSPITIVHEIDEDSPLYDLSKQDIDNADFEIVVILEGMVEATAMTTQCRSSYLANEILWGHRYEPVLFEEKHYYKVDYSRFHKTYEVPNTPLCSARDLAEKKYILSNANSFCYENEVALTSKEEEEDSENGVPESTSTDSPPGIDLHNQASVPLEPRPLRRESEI
MrgX1 antag = antagonists of human MrgX1 receptor, primary screen, HEK293 cells, Fluo-4 calcium flux; Mas-related G-protein coupled receptor member X1 (Homo sapiens), Q96LB2; BAM8-22 antagonism; active compounds read low; B-score at 10 µM; 310,000 tested, 1.3% active;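 active = calcium-response B-score plate-corrected more than 3 library SD below zero, starting fluorescence within 5 deviations, no agonist response on first addition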;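 also: peak minus trough fluorescence over baseline after final BAM8-22 challenge near maximal dose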
RGS4 inh = RGS4 inhibitors, primary screen, cell-based, HEK293 M3R inducible RGS4, calcium flux; Regulator of G-protein signaling 4 (Homo sapiens), P49798; Fluo-4 calcium flux; active compounds read high; triggered by carbachol at its EC20; B-score at 10 µM; 310,000 tested, 0.45% active;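 active = B-score, a plate-corrected calcium signal, over three deviations above library mean, with baseline fluorescence within five deviations of library mean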;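 also: RGS4 expression induced by doxycycline in cells with stable M3 receptor; B-score is computed from the integrated fluorescence ratio over baseline after carbachol; higher B-score means a larger calcium signal and so more RGS4 inhibition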
Active calls of the source: *.

Results for CO/N=C(/CS(=O)Cc1ccccc1Cl)c1ccc(Cl)cc1Cl (centres undefined) ?
MrgX1 allo act: inactive; RGS4 act: inactive; MrgX1 ag: inactive; Kir21 block: -5*; MrgX1 antag: inactive; RGS4 inh: inactive

How did CN(C1CCCCC1)S(=O)(=O)c1cccc2nsnc12 do in these assays?
MrgX1 allo act: inactive; RGS4 act: inactive; MrgX1 ag: inactive; Kir21 block: -5.1*; MrgX1 antag: inactive; RGS4 inh: inactive

What do the screens show for `COc1cc2ccccc2cc1C(=O)N(CCN(C)C)c1nc2c(OC)ccc(OC)c2s1`?
MrgX1 allo act: 8.8*; RGS4 act: inactive; MrgX1 ag: inactive; Kir21 block: 0.23; MrgX1 antag: inactive; RGS4 inh: inactive

What do the screens show for `COc1cccc(NC(=O)CN(C)C(=O)c2cc(-c3ccco3)nc3ccccc23)c1`?
MrgX1 allo act: inactive; RGS4 act: inactive; MrgX1 ag: inactive; Kir21 block: 1; MrgX1 antag: inactive; RGS4 inh: inactive

What do the screens show for `Cc1cc(C)c2nc(N3CCC(C(=O)NCCCN4CCCCC4)CC3)sc2c1`?
MrgX1 allo act: inactive; RGS4 act: -7.9*; MrgX1 ag: inactive; Kir21 block: -1.6; MrgX1 antag: inactive; RGS4 inh: inactive

What do the screens show for `O=C1CC(c2ccccc2)n2nc(NC(=O)c3ccccn3)nc2N1` (centres undefined)?
MrgX1 allo act: inactive; RGS4 act: inactive; MrgX1 ag: inactive; Kir21 block: 0.09; MrgX1 antag: inactive; RGS4 inh: inactive

Results for Cc1nnc(SCc2ccc(F)cc2)n1NC/C=C/c1ccccc1 ?
MrgX1 allo act: inactive; RGS4 act: inactive; MrgX1 ag: inactive; Kir21 block: -5.1*; MrgX1 antag: inactive; RGS4 inh: inactive

Results for CCOc1ccccc1N(C)C(=O)c1cc2c(=O)n(CC)c3ccccc3c2s1 ?
MrgX1 allo act: inactive; RGS4 act: inactive; MrgX1 ag: inactive; Kir21 block: -0.69; MrgX1 antag: inactive; RGS4 inh: inactive

What do the screens show for `O=C(CCCCCCCCC(=O)N/N=C/c1ccco1)N/N=C/c1ccco1`?
MrgX1 allo act: inactive; RGS4 act: inactive; MrgX1 ag: inactive; Kir21 block: 1.4; MrgX1 antag: -5.7*; RGS4 inh: inactive

How did Cc1cc(C)c(S(=O)(=O)n2cnc3ccccc32)c(C)c1 do in these assays?
MrgX1 allo act: inactive; RGS4 act: inactive; MrgX1 ag: inactive; Kir21 block: -0.88; MrgX1 antag: inactive; RGS4 inh: inactive

What do the screens show for `CN(CC(=O)Nc1ccc(S(=O)(=O)N2CCCC2)cc1)CC(=O)Nc1ccc(F)c(F)c1F`?
MrgX1 allo act: inactive; RGS4 act: inactive; MrgX1 ag: inactive; Kir21 block: -0.06; MrgX1 antag: inactive; RGS4 inh: inactive

How did CCOC(=O)C1=C(C)N=C2c3ccccc3C(=O)C2C1c1ccc(Cl)cc1 (centres undefined) do in these assays?
MrgX1 allo act: inactive; RGS4 act: inactive; MrgX1 ag: inactive; Kir21 block: -0.62; MrgX1 antag: inactive; RGS4 inh: inactive

Results for NCC12CC3CC(C1)CC(c1ccc(Br)cc1)(C3)C2 ?
MrgX1 allo act: inactive; RGS4 act: inactive; MrgX1 ag: inactive; Kir21 block: -9.5*; MrgX1 antag: inactive; RGS4 inh: inactive

Results for CN(C)CCCN1C(=O)C(O)=C(C(=O)c2cccs2)C1c1cccc([N+](=O)[O-])c1 (centres undefined) ?
MrgX1 allo act: 6.6*; RGS4 act: inactive; MrgX1 ag: inactive; Kir21 block: 0.54; MrgX1 antag: inactive; RGS4 inh: inactive

How did COc1ccc(C2=NN(S(=O)(=O)c3ccccc3)C(c3ccccc3)C2)cc1 (centres undefined) do in these assays?
MrgX1 allo act: inactive; RGS4 act: inactive; MrgX1 ag: inactive; Kir21 block: -0.33; MrgX1 antag: inactive; RGS4 inh: inactive

Results for COCCOc1cc(Nc2nnc(C(F)(F)F)s2)c(Cl)cc1Cl ?
MrgX1 allo act: inactive; RGS4 act: inactive; MrgX1 ag: inactive; Kir21 block: -0.53; MrgX1 antag: inactive; RGS4 inh: inactive
